Columns and labels:
[1] = system: Mus musculus; assay: Antiarrhythmic activity in ip dosed CF1 mouse assessed as protection against chloroform-induced ventricular fibrillation; type: functional; details: CF1, Heart
In short: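 Adult female CF1 mice; protection against ventricular fibrillation provoked by chloroform exposure, used as the first screen of antiarrhythmic activity.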

[2] = Acute toxicity in ip dosed CF1 mouse; type: organism-based; details: in vivo
[3] = system: Mus musculus; assay: Ratio of LD50 for CF1 mouse to ED50 for antiarrhythmic activity in CF1 mouse; parameters: species or system Heart
[4] = Antiarrhythmic activity in New Zealand rabbit left atrium assessed as reduction in maximum following frequency (MFF); type: functional, Oryctolagus cuniculus, Cardiac atrium
In short: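 Left atria from male New Zealand white rabbits, mounted in Krebs-Henseleit buffer at 35 °C and aerated with 95% O2-5% CO2. Driven by 10-ms square-wave pulses at five times threshold voltage. Control maximum following frequency (MFF) was determined first, then MFF reduction at 1, 3, 13, 33 and 133 μM. ED25 (concentration reducing MFF to 75% of control) was estimated from dose-response curves.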

[5] = Toxicity in New Zealand rabbit assessed as reduction in force of left atrial contraction; type: tissue-based, Oryctolagus cuniculus, Cardiac atrium
[6] = Ratio of ED25 for reduction in force of left atrial contraction in New Zealand rabbit to ED25 for reduction in maximum following frequency in New Zealand rabbit left atrium; parameters: species or system Oryctolagus cuniculus, Cardiac atrium

Row | SMILES | ED50 [1] [µmol/kg] | LD50 [2] [µmol/kg] | Ratio LD50/ED50 [3] | ED25 [4] [µM] | ED25 [5] [µM] | Ratio [6]
1 | CN1CC2CC(C1)CN(C(=O)c1ccccc1)C2.O=C(O)/C=C/C(=O)O | 85 | 621 | 7.29 | 400 | > 400 | –
2 | COc1ccc(C(=O)N2CC3CC(CN(C)C3)C2)cc1.O=C(O)/C=C/C(=O)O | 78 | 463 | 5.93 | 500 | > 400 | –
3 | COc1cc(C(=O)N2CC3CC(CN(C)C3)C2)cc(OC)c1OC.O=C(O)/C=C/C(=O)O | 137 | 535 | 3.91 | – | – | –
4 | CN1CC2CC(C1)CN(C(=O)c1ccc(Cl)cc1)C2.O=C(O)/C=C/C(=O)O | 49 | 535 | 10.89 | 110 | 400 | 3.64
5 | CN1CC2CC(C1)CN(C(=O)c1ccc(Cl)c(Cl)c1)C2.O=C(O)/C=C/C(=O)O | 470 | 492 | 1.05 | – | – | –
6 | CCCCN1CC2CC(C1)CN(C(=O)c1ccccc1)C2.Cl | 242 | 500 | 2.07 | – | – | –
7 | CCCCN1CC2CC(C1)CN(C(=O)c1ccc(OC)cc1)C2.O=C(O)/C=C/C(=O)O | 106 | 488 | 4.6 | – | – | –
8 | CCCCN1CC2CC(C1)CN(C(=O)c1ccc(Cl)cc1)C2.O=C(O)/C=C/C(=O)O | 134 | 463 | 3.45 | – | – | –
9 | CCCCN1CC2CC(C1)CN(C(=O)c1ccc(Cl)c(Cl)c1)C2.O=C(O)/C=C/C(=O)O | 223 | 605 | 2.71 | – | – | –
10 | CC(C)N(CCC(C(N)=O)(c1ccccc1)c1ccccn1)C(C)C (stereo not given) [DISOPYRAMIDE] | 90 | 517 | 5.77 | 18 | 56 | 3.11

From ChEMBL document CHEMBL3244421, “Antiarrhythmic activity of some N-alkylbispidinebenzamides” (J Med Chem, 1979)
